This note sets out measurements from PubChem BioAssay.

A short description of assay [1]: reducers of endogenous Her2 protein level, primary screen, SKBR3 breast tumor cells, AlphaScreen, ATP viability (AID 461;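 active = Her2 level under about 52% in both replicate screens, with viability over 70% of control, limit read from the data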;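 as to Her2 level: lower value means less Her2 protein in the cells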;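 as to viability: percent of carrier control wells set as 100% viability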). The conditions noted are these: 18-24 h, measured here: SKBR3 viability, ATP luminescence, at 10 µM.
For assay [2], the target named is Receptor tyrosine-protein kinase erbB-2 (Homo sapiens) (UniProt P04626). The assay is described as above. The conditions noted are these: 18-24 h, at 10 µM, stronger effect = lower value.
Assay [3] in a line: SK-BR-3 cell growth inhibitors, pilot screen, 24 h, human (AID 572;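 active = viability at or below 10% of carrier control in both of two separate runs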;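 also: compound exposure lasted between 18 and 24 h rather than exactly 24 h; 100% = carrier-treated control wells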). Particulars: SK-BR-3 viability, CellTiter-Glo luminescence, at 10 µM, stronger effect = lower value.
The nature of assay [4]: HUVEC growth inhibition – cell-based, human, primary screen (AID 575;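 active = viability at or below 30% in both replicate assays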;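 also: 100% = median of untreated cell wells with 0.1% DMSO on each plate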). Particulars: HUVEC proliferation, CellTiter-Glo luminescence, 72 h; at 10 µM; stronger effect = lower value. An outline of the steps: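 System: primary human umbilical vein endothelial cells; Quantity: 1250 endothelial cells in each well; Buffer or medium: supplemented EBM, 2% fetal bovine serum; Doses: one dose, 10 µM final, 0.1% DMSO; Incubation: 72 h compound incubation; Technique: ATP-based CellTiter-Glo luminescent read; Evaluation: percent of median DMSO-control luminescence; Controls: vehicle and MePR control wells.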

Assay [5] can be described thus: growth inhibitors of H69AR lung tumor, primary screen, human, duplicate replicates (AID 580).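 Also: 100% = mean luminescence of untreated wells and 0% = no signal.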 The conditions noted are these: H69AR lung tumor cells viability, ATP luminescence, 72 h; at 10 µM; stronger effect = lower value.
A short description of assay [6]: reversal of MRP1-mediated doxorubicin resistance, pilot screen, H69AR cells, doxorubicin co-treatment (AID 601;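 active = viability loss from added drug above about 55%, and viability with drug at most 40%, in both replicates, limit read from the data, passing the limit was not always enough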). The conditions noted are these: CellTiter-Glo, 72 h, at 10 µM; for differential viability (reversal): stronger effect = higher value.
The nature of assay [7]: 384-well plate pilot, post-Golgi transport modulator project, inhibition of yeast transport mutant growth (AID 636; in the data active = inhibition above about 31%). The conditions noted are these: absorbance 615 nm, about 18 h, stronger effect = higher value.
A short description of assay [8]: growth suppression of yeast trafficking mutant, preliminary HTS, modulators of trafficking downstream of Golgi apparatus project, 1536-format plate, OD 615 nm (AID 637; in the data active = inhibition above about 30%). Particulars: yeast transport mutant growth, absorbance 615 nm, 18 h; stronger effect = higher value.
Setting [9] is: H69AR cells + 2 uM doxorubicin, measured here: viability with 2 uM doxorubicin, stronger effect = lower value.
[10] abbreviates: H69AR cells, compound alone cytotoxicity.

The source made the active and inactive calls.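 The calls were made as follows, unless noted: active = viability at or under a set limit in both replicates, limit being median viability minus 3 SD (cut at about 48% in these data, passing the limit was not always enough); inconclusive = at or under the limit in just one replicate; inactive = at or above the limit in both replicates.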

Chain of Receptor tyrosine-protein kinase erbB-2 (Homo sapiens) (P04626 whole entry, looked up): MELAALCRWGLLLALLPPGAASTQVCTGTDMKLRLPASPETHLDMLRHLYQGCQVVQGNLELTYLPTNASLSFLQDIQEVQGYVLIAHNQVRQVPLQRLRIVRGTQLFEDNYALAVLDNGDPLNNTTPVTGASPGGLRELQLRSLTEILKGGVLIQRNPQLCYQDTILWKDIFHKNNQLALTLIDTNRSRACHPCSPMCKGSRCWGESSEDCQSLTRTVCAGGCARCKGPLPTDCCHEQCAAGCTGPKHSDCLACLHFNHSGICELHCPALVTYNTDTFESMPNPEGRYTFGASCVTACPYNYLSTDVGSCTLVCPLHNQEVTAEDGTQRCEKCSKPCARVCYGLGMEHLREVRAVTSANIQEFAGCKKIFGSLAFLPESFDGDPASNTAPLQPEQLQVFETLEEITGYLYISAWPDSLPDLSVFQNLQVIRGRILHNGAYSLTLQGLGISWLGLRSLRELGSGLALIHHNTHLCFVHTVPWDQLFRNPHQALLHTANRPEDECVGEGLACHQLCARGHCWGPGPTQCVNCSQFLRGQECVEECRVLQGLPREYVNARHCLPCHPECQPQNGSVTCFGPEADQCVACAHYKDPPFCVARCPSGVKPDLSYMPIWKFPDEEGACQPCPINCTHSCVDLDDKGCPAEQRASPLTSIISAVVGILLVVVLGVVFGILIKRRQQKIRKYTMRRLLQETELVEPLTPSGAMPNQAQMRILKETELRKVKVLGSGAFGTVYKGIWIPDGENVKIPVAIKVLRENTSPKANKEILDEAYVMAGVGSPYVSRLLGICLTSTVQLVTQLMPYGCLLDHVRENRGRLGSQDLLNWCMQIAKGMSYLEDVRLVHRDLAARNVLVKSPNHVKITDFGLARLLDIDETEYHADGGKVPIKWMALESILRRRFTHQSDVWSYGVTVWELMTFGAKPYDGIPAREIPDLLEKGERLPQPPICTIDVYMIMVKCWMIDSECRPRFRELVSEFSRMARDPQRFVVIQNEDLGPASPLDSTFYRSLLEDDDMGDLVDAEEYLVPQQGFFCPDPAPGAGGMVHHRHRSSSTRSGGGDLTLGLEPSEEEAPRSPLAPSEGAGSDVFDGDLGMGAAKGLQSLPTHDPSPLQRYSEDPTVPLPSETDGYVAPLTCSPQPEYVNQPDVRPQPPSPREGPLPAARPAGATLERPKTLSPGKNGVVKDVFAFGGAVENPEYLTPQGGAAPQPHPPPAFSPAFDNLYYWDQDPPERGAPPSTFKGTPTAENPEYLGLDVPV

Turning to `COc1ccc(NC(=O)CS(=O)CC(=O)Nc2cc(Cl)ccc2OC)cc1` (stereo not given), the viability in assay [1] is 91.5%; in assay [3], 91.5% (inactive); in assay [4], 80.8% (inactive); in assay [5], 90.9% (inactive); in assay [6] (setting [9]) it was 92.1%; in assay [6] (setting [10]) it was 90.9%. Also, the Her2 level in assay [2] is 106% (inactive). In addition, the differential viability (reversal) in assay [6] (H69AR cells + 2 uM doxorubicin) is -1.21% (inactive). Also, the inhibition in assay [7] was -4.36% (inactive); in assay [8], -3.67% (inactive).

Turning to `COC(=O)c1c(O)ccc(Oc2ccccc2)c1C(=O)OC`, the viability in assay [1] was 104%; in assay [3] it was 104% (inactive); in assay [4] it was 95.9% (inactive); in assay [5], 85.3% (inactive); in assay [6] (setting [9]), 86.4%; in assay [6] (setting [10]) it was 85.3%. The Her2 level in assay [2] was 119% (inactive). Moreover, the differential viability (reversal) in assay [6] (H69AR cells + 2 uM doxorubicin) is -1.09% (inactive). The figures for the inhibition in assay [7] and in assay [8] were -4.49% (inactive) and -4.67% (inactive), respectively.

For `CC(=O)N1CCc2cc(S(=O)(=O)CCC(=O)N3CCN(c4ccccn4)CC3)ccc21`, the viability in assay [1] is 91.5%; in assay [3] it was 91.5% (inactive); in assay [4], 105% (inactive); in assay [5], 98% (inactive); in assay [6] (setting [9]), 91.6%; in assay [6] (setting [10]), 98%. Moreover, in assay [2], the Her2 level is 98% (inactive). For the same molecule, in assay [6] (H69AR cells + 2 uM doxorubicin), the differential viability (reversal) is 6.38% (inactive). The inhibition in assay [7] was 4.67% (inactive); in assay [8], 12% (inactive).

`COc1ccc(N2CCN(Cc3nc4ccccc4c(=O)[nH]3)CC2)cc1`: the viability was 104% in assay [1]; 104% (inactive) in assay [3]; 92.1% (inactive) in assay [4]; 94.3% (inactive) in assay [5]; 96.8% in assay [6] (setting [9]); 94.3% in assay [6] (setting [10]). For the same molecule, the Her2 level in assay [2] was 98% (inactive). In assay [6] (H69AR cells + 2 uM doxorubicin), the differential viability (reversal) was -2.54% (inactive). Besides, the inhibition in assay [7] was -3.33% (inactive); in assay [8] it was -5.57% (inactive).

In the case of `C=CCn1cc(C(=O)NCCOC)c(=O)c2cc(S(=O)(=O)N(CC)CC)ccc21`, the viability in assay [1] was 98.5%; in assay [3], 98.5% (inactive); in assay [4], 86.6% (inactive); in assay [5], 83.1% (inactive); in assay [6] (setting [9]) it was 92.4%; in assay [6] (setting [10]), 83.1%. Moreover, the Her2 level in assay [2] was 93.5% (inactive). In assay [6] (H69AR cells + 2 uM doxorubicin), the differential viability (reversal) was -9.34% (inactive). Also, the values for the inhibition in assay [7] and in assay [8] were -5.13% (inactive) and -2.73% (inactive), respectively.

Consider `O=C(CC(C(=O)N1CCc2ccccc21)n1ccnc1)NCc1cccnc1` (stereo not given), for which the viability in assay [1] is 100%; in assay [3], 100% (inactive); in assay [4], 97.9% (inactive); in assay [5] it was 89.1% (inactive); in assay [6] (setting [9]), 100%; in assay [6] (setting [10]), 89.1%. For the same molecule, in assay [2], the Her2 level is 100% (inactive). Also, the differential viability (reversal) in assay [6] (H69AR cells + 2 uM doxorubicin) is -10.9% (inactive). For the same molecule, the values for the inhibition in assay [7] and in assay [8] were 1.17% (inactive) and 1.8% (inactive), respectively.

For the molecule `CCCCOCP(=O)(CCCC)COCCCC`, the viability in assay [1] was 92.5%; in assay [3], 92.5% (inactive); in assay [4], 95.3% (inactive); in assay [5] it was 94.1% (inactive); in assay [6] (setting [9]), 88.8%; in assay [6] (setting [10]) it was 94.1%. The Her2 level in assay [2] is 91.5% (inactive). In assay [6] (H69AR cells + 2 uM doxorubicin), the differential viability (reversal) is 5.32% (inactive). The inhibition in assay [7] is -3.12% (inactive); in assay [8], -0.98% (inactive).

For `CCCCCCC1/C(=N/O)CCC1C(=O)OC` (stereo not given), the viability is 108% in assay [1]; 108% (inactive) in assay [3]; 109% (inactive) in assay [4]; 83.2% (inactive) in assay [5]; 84.2% in assay [6] (setting [9]); 83.2% in assay [6] (setting [10]). For the same molecule, the Her2 level in assay [2] was 95.5% (inactive). Besides, the differential viability (reversal) in assay [6] (H69AR cells + 2 uM doxorubicin) was -1.02% (inactive). In addition, the values for the inhibition in assay [7] and in assay [8] were -8.44% (inactive) and -5.71% (inactive), respectively.

`CCOC(=O)c1ccc(NC(=O)CSc2ncccn2)cc1`: the viability in assay [1] was 104%; in assay [3], 104% (inactive); in assay [4] it was 85.9% (inactive); in assay [5] it was 96.9% (inactive); in assay [6] (setting [9]) it was 94.5%; in assay [6] (setting [10]), 96.9%. Besides, the Her2 level in assay [2] was 112% (inactive). In addition, the differential viability (reversal) in assay [6] (H69AR cells + 2 uM doxorubicin) was 2.45% (inactive). In addition, the inhibition in assay [7] is -0.53% (inactive); in assay [8], 4.26% (inactive).

With `O=C(COc1ccccc1)NCC(c1cccs1)N1CCOCC1` (stereo not given), the viability in assay [1] was 84%; in assay [3], 84% (inactive); in assay [4] it was 91.7% (inactive); in assay [5] it was 97.7% (inactive); in assay [6] (setting [9]), 83.4%; in assay [6] (setting [10]), 97.7%. Moreover, the Her2 level in assay [2] is 126% (inactive). Moreover, the differential viability (reversal) in assay [6] (H69AR cells + 2 uM doxorubicin) was 14.4% (inactive). In addition, the inhibition is 1.2% (inactive) in assay [7] and -4.29% (inactive) in assay [8].

On to `Cc1nnc(SCC(=O)Nc2cc(C(F)(F)F)ccc2N2CCOCC2)o1`, for which the viability in assay [1] is 93%; in assay [3], 93% (inactive); in assay [4] it was 93.8% (inactive); in assay [5], 86.8% (inactive); in assay [6] (setting [9]), 89%; in assay [6] (setting [10]), 86.8%. In assay [2], the Her2 level is 99% (inactive). In addition, the differential viability (reversal) in assay [6] (H69AR cells + 2 uM doxorubicin) is -2.25% (inactive). The inhibition in assay [7] is -0.13% (inactive); in assay [8], -1.83% (inactive).

With `Cc1ccc(S(=O)(=O)N(CC(=O)NCc2ccco2)Cc2ccccc2F)cc1`, the viability in assay [1] was 92%; in assay [3], 92% (inactive); in assay [4] it was 104% (inactive); in assay [5], 107% (inactive); in assay [6] (setting [9]), 85.5%; in assay [6] (setting [10]), 107%. Further, the Her2 level in assay [2] was 108% (inactive). In addition, in assay [6] (H69AR cells + 2 uM doxorubicin), the differential viability (reversal) is 21.3% (inactive). Besides, the inhibition in assay [7] was -2.67% (inactive); in assay [8], -5.97% (inactive).

Consider `Cc1ccc(Cn2c(SCCN3CCCCC3)nc3c2c(=O)[nH]c(=O)n3C)cc1`, for which the viability in assay [1] was 94.5%; in assay [3], 94.5% (inactive); in assay [4], 84.1% (inactive); in assay [5] it was 81.7% (inactive); in assay [6] (setting [9]) it was 84.8%; in assay [6] (setting [10]), 81.7%. Also, the Her2 level in assay [2] was 104% (inactive). In addition, the differential viability (reversal) in assay [6] (H69AR cells + 2 uM doxorubicin) is -3.14% (inactive). Moreover, the inhibition in assay [7] was -7.6% (inactive); in assay [8] it was -6.83% (inactive).

On to `COc1ccc(-c2cn3c(C)c(C(=O)Nc4cc(NC(C)=O)ccc4OC)sc3n2)cc1`, for which the viability in assay [1] is 92%; in assay [3] it was 92% (inactive); in assay [4] it was 71.5% (inactive); in assay [5], 20.2% (active); in assay [6] (setting [9]), 63.1%; in assay [6] (setting [10]), 20.2%. Moreover, the Her2 level in assay [2] was 79.5% (inactive). The differential viability (reversal) in assay [6] (H69AR cells + 2 uM doxorubicin) is -42.9% (inactive). Moreover, the results for the inhibition in assay [7] and in assay [8] were -5.73% (inactive) and -2.13% (inactive), respectively.

With `COc1cccc(OC)c1C(=O)Nc1ccc(CN2CCCCC2)cc1`, the viability in assay [1] was 98.5%; in assay [3], 98.5% (inactive); in assay [4] it was 102% (inactive); in assay [5], 89.4% (inactive); in assay [6] (setting [9]), 80.4%; in assay [6] (setting [10]), 89.4%. Further, in assay [2], the Her2 level was 84% (inactive). Moreover, the differential viability (reversal) in assay [6] (H69AR cells + 2 uM doxorubicin) was 8.96% (inactive). In addition, the results for the inhibition in assay [7] and in assay [8] were -0.66% (inactive) and -2.06% (inactive), respectively.

As to `Cc1nc2nc(Cc3ccccc3)[nH]n2c(=O)c1Cc1ccccc1`, the viability in assay [1] is 117%; in assay [3], 117% (inactive); in assay [4], 96.6% (inactive); in assay [5] it was 96.2% (inactive); in assay [6] (setting [9]), 87.4%; in assay [6] (setting [10]), 96.2%. Further, the Her2 level in assay [2] is 104% (inactive). The differential viability (reversal) in assay [6] (H69AR cells + 2 uM doxorubicin) is 8.81% (inactive). The inhibition in assay [7] was -0.53% (inactive); in assay [8], 1.64% (inactive).
